Measured values collected from several papers.
Lines come from different studies, so protocols differ. ≈ marks a conversion by molar mass, not a printed value.
Organism: Mycobacterium tuberculosis
Read-out: microbial growth

Compound | assay | test system | setting | quantity | value
CSCOc1ccc2nc3ccc(=O)cc-3oc2c1 |  |  | 7 days | MIC90 | 47 µM (≈ 12.8 µg/mL)
CN[C@@H]1[C@H](O)[C@H](NC)[C@H]2O[C@@]3(O)C(=O)C[C@@H](C)O[C@H]3O[C@@H]2[C@H]1O | broth dilution | H37RV | 7 days | MIC | 100 µg/mL
CC[C@@H](CO)NCCN[C@@H](CC)CO | resazurin | H37RV |  | MIC | 7.64 µM
O=C1c2ccccc2NC(c2cc([N+](=O)[O-])ccc2O)N1/N=C/c1cc([N+](=O)[O-])ccc1O (centres unmarked) |  | ATCC25177 H37RA | 14 days | MIC | 64 µg/mL
CC(C)/N=c1\cc2n(-c3ccc(Cl)cc3)c3ccccc3nc-2cc1Nc1ccc(Cl)cc1 |  |  | 7 days | MIC90 | 0.39 µM (≈ 0.185 µg/mL)
O=C(O)c1cn(C2CC2)c2cc(N3CCNCC3)c(F)cc2c1=O |  | ATCC25177 H37RA | 14 days | MIC | 16 µg/mL
COc1c(N2CC3CCCN(C(=O)OCc4ccc([N+](=O)[O-])cc4)C3C2)c(F)cc2c(=O)c(C(=O)O)cn(C3CC3)c12 (centres unmarked) |  | H37RV |  | MIC | > 8 µM
CCOC(=O)C1=C(C)NC(=NNS(=O)(=O)c2ccccc2)NC1c1cn(-c2ccccc2)nc1-c1ccccc1 (centres unmarked) | resazurin | H37RV |  | MIC | 44.6 to 45.8 µM
CC(=O)OCOc1ccc2nc3ccc(=O)cc-3oc2c1 |  |  | 7 days | MIC90 | 34 µM
CCOC(=O)C1=C(C)NC(=S)NC1c1cn(-c2ccccc2)nc1-c1ccccc1 (centres unmarked) | resazurin | H37RV |  | MIC | 59.7 µM
NNC(=O)c1ccncc1 | resazurin | H37RV | 0.212 µM | inhibition | 44%
COc1c(N2CC3CCCNC3C2)c(F)cc2c(=O)c(C(=O)OCc3cnc([N+](=O)[O-])s3)cn(C3CC3)c12 (centres unmarked) |  | H37RV |  | MIC | 0.25 µM
CCOC(=O)C1=C(C)NC(=O)NC1c1ccc([N+](=O)[O-])o1 (centres unmarked) | resazurin | H37RV |  | MIC | 20.1 µM
CCCCOc1ccc2nc3ccc(=O)cc-3oc2c1 |  |  | 7 days | MIC90 | ≤ 10 µM
